Results on 2 substances are retold here after publication PMC10237622 (Structure (London, England : 1993), 2023).

Assay [1] addresses CSP peptide Pep-IV (3 NPNV; 1 NPNA). Description: Biolayer interferometry. The assay is classed as binding, Plasmodium falciparum. (Biolayer interferometry detects binding as a change in optical thickness at a sensor tip.)
Assay [2] concerns CSP peptide Pep-III (2 NPNV; 0 NPNA). Description: Biolayer interferometry. The assay is classed as binding, Plasmodium falciparum.
The subject of assay [3] is CSP peptide Pep-I (1 NPNV; 0 NPNA). Description: Biolayer interferometry. Type of assay: binding, Plasmodium falciparum. The note with it: IgG versus Fab. In a few lines:
(§1)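 Streptavidin biosensors were loaded with biotinylated CSP peptide at 0.1 ug/mL in PBS + 1% BSA. Loading times were shortened per peptide (45, 30, 15, 3 s) to keep density below 0.01 nm. After a 60 s baseline, Fab (2000–2.7 nM), IgG (1000–1.3 nM) or IgM (100–0.1 nM) associated for 240–300 s, then dissociated 1200 s, at 30°C with agitation. Curves were drift-corrected against a loaded sensor in PBS and fitted globally to a 1:1 Langmuir model.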

Assay [4] deals with peptides Pep-I through Pep-IV. Kind of assay: Reverse-format BLI, immobilized L9 IgG dipped into peptide. The assay is classed as binding, Plasmodium falciparum. Conditions: IgG (5 ug/mL) immobilized on AHC biosensors to 0.1 nm, dipped into varying peptide concentrations, 30°C.
The subject of assay [5] is CSP peptides Pep-II through Pep-IV. Kind of assay: BLI free energies of binding, peptides Pep-II through Pep-IV versus Pep-I. Also noted: species or system Plasmodium falciparum. The note with it: Pep-II though Pep-IV after subtraction of Pep-I. The gist of the method:
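Free energy of binding was calculated from each experimental KD. The Pep-I value was subtracted from Pep-II through Pep-IV to isolate added binding energy from multivalent and homotypic interactions.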

Assay [6] has as its system CSP peptide Pep-II (1 NPNV; 1 NPNA). Kind of assay: Biolayer interferometry. The assay is classed as binding, Plasmodium falciparum. In a few lines: as §1

For the substance L9 IgG: L9 IgG, produced in house, the “decrease in KD (in words)” value in assay [1] (L9 IgG, Pep-IV versus Pep-I) is listed as “over two orders of magnitude”. The “affinity (in words)” value in assay [1] (Pep-IV (3 NPNV; 1 NPNA)) is given as “substantially higher affinity”. Further, the “increase in affinity (free energy of binding ΔG minus ΔG of Pep-I)” value in assay [2] (L9 IgG, homotypic and preferred NPNV with two L9s (Pep-III), calculated from KD) is -2.2 kcal/mol; in assay [6] (L9 IgG, homotypic and less preferred NPNA with two L9s (Pep-II), calculated from KD), -1.1 kcal/mol. Further, the “affinity, fold higher than to Pep-II” value in assay [2] (Pep-III versus Pep-II) is ~ 6 fold. For the same substance, the “on-rate, fold higher than Fab” value in assay [3] was determined as 25 fold. Moreover, the “affinity, reverse format (in words)” value in assay [4] is listed as “comparable affinities to peptides Pep-I through Pep-IV”. Besides, in assay [5], the “increase in affinity, Fab/IgG/IgM context compared (in words)” value is given as “greatest in the IgG context”. The “affinity, fold higher than to Pep-I” value in assay [6] (Pep-II versus Pep-I) was ~ 6 fold.
For IgM: L9 IgM, produced in house, in assay [5], the “increase in affinity, Fab/IgG/IgM context compared (in words)” value was “lowest in the IgM context”.
